Reference: ChEMBL document CHEMBL4422643, “Physalactone and 4β-Hydroxywithanolide E Isolated from Physalis peruviana Inhibit LPS-Induced Expression of COX-2 and iNOS Accompanied by Abatement of Akt and STAT1” (J Nat Prod, 2019)
pIC50: −log10 of the molar value. Activity calls are given as the source filed them. No cut-off for these calls is given here.

Experiments:
RAW264.7 [1] = experiment: Antiinflammatory activity against mouse RAW264.7 cells assessed as inhibition of LPS-induced nitric oxide production by measuring nitrite levels at 50 uM preincubated for 30 mins followed by LPS challenge and measured after 16 hrs by Griess assay (reference value: 32.4 +/- 0.9 uM); assay type: functional
RAW264.7 [2] = experiment: Effect on total AKT expression in LPS-stimulated mouse RAW264.7 cells at 40 uM preincubated for 30 mins followed by LPS-stimulation and measured up to 240 mins by Western blot analysis; assay type: ADME, cell-based; conditions: raw264.7, 4 h
Method in brief: (§1)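 RAW 264.7 cells were pretreated 30 min with compound (5 or 40 μM), then given LPS 1 μg/mL for several time points. Western blots of whole-cell lysates probed IκBα, total and Ser473-phospho Akt, and total and Tyr701-phospho STAT1, with GAPDH as loading reference. Detection used HRP chemiluminescence.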

[3] = Effect on SAPK/JNK1/2 phosphorylation at T183/Y185 residues in mouse RAW264.7 cells at 40 uM measured after 30 mins by Western blot analysis; assay type: ADME, cell-based; conditions: raw264.7, 0.5 h
[4] = target: T1, I-kappa-B kinase (Mus musculus) (UniProt Q60680+O88351+O88522); experiment: Effect on IKK-mediated IkappaBalpha degradation in LPS-stimulated mouse RAW264.7 cells assessed as IkappaBalpha recovery at 40 uM preincubated for 30 mins followed by LPS-stimulation and measured after 20 to 240 mins by Western blot analysis; assay type: cell-based; method in brief: as §1
RAW264.7 [5] = experiment: Antiinflammatory activity against mouse RAW264.7 cells assessed as inhibition of LPS induced COX2 mRNA expression preincubated for 30 mins followed by LPS challenge and measured after 3 to 12 hrs by SYBR green dye based qRT-PCR analysis; assay type: functional, cell-based
Method in brief: (§2)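 RAW 264.7 cells were pretreated 30 min, then given LPS 1 μg/mL for 3, 6, 9 or 12 h. Total RNA went to qRT-PCR with SYBR Green for Nos2/Ptgs2. Values were normalized to β-actin by 2^−ΔΔCT and expressed as fold change versus unstimulated cells. n = 3; means ± SD; significance versus LPS-only at p < 0.05.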

[6] = target: RAC-alpha serine/threonine-protein kinase (Mus musculus) (UniProt P31750); experiment: Inhibition of LPS-induced AKT phosphorylation at S473 residue in mouse RAW264.7 cells at 40 uM preincubated for 30 mins followed by LPS-stimulation and measured up to 240 mins by Western blot analysis; assay type: cell-based; method in brief: as §1
Chain of RAC-alpha serine/threonine-protein kinase (Mus musculus) (P31750 whole entry): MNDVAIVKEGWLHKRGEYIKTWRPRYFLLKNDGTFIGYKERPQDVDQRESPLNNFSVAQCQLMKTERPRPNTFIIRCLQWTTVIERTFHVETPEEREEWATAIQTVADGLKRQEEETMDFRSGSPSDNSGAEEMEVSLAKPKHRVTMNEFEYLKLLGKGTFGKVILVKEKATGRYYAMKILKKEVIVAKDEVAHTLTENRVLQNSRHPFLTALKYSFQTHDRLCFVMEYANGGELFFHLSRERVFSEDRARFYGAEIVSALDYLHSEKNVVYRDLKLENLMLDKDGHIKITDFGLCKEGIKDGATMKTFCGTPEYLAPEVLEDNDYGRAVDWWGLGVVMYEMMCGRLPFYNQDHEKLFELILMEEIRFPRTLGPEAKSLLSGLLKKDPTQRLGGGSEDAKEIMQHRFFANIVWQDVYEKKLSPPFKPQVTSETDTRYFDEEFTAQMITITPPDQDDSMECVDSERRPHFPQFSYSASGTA

RAW264.7 [7] = experiment: Antiinflammatory activity against mouse RAW264.7 cells assessed as inhibition of LPS induced iNOS expression at 50 uM preincubated for 30 mins followed by LPS challenge and measured after 16 hrs by Western blot analysis; assay type: functional, cell-based
Method in brief: (§3)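 RAW 264.7 cells in DMEM with 10% heat-inactivated FBS and penicillin/streptomycin at 37 °C, 5% CO2. Cells were pretreated 30 min at 50 μM, then given LPS 1 μg/mL for 16 h. iNOS and COX-2 protein were detected by Western blot (8–12% SDS-PAGE, PVDF, HRP secondary, chemiluminescence imaging), with equal total protein loaded by Bradford assay. n = 3.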

RAW264.7 [8] = experiment: Antiinflammatory activity against mouse RAW264.7 cells assessed as inhibition of LPS induced iNOS expression preincubated for 30 mins followed by LPS challenge and measured after 16 hrs by Western blot analysis; assay type: functional, cell-based
RAW264.7 [9] = experiment: Effect on total STAT1 expression in LPS-stimulated mouse RAW264.7 cells at 40 uM preincubated for 30 mins followed by LPS-stimulation and measured up to 240 mins by Western blot analysis; assay type: ADME, cell-based; conditions: raw264.7, 4 h; method in brief: as §1
RAW264.7 [10] = experiment: Antiinflammatory activity against mouse RAW264.7 cells assessed as inhibition of LPS induced iNOS mRNA expression preincubated for 30 mins followed by LPS challenge and measured after 3 to 12 hrs by SYBR green dye based qRT-PCR analysis; assay type: functional, cell-based; method in brief: as §2
[11] = target: T1, I-kappa-B kinase (Mus musculus); experiment: Effect on IKK-mediated IkappaBalpha degradation in LPS-stimulated mouse RAW264.7 cells at 40 uM preincubated for 30 mins followed by LPS-stimulation and measured after 10 mins by Western blot analysis; assay type: cell-based; method in brief: as §1
RAW264.7 [12] = experiment: Antiinflammatory activity against mouse RAW264.7 cells assessed as inhibition of LPS-induced nitric oxide production preincubated for 30 mins followed by LPS challenge and measured after 18 hrs by Griess assay; assay type: functional, cell-based
Method in brief: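 Macrophages (RAW 264.7, 5 × 10^5/well, 24 h settle) were pretreated 30 min in phenol-red-free medium at 0.128–5.0 or 1.0–40 μM, then given LPS 1 μg/mL for 18 h. Culture-supernatant nitrite was read by Griess reaction, and an IC50 was estimated from the concentration–response. n = 3.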

RAW264.7 [13] = experiment: Antiinflammatory activity against mouse RAW264.7 cells assessed as inhibition of LPS induced COX2 expression at 50 uM preincubated for 30 mins followed by LPS challenge and measured after 16 hrs by Western blot analysis; assay type: functional, cell-based; method in brief: as §3
RAW264.7 [14] = experiment: Antiinflammatory activity against mouse RAW264.7 cells assessed as inhibition of LPS induced COX2 expression preincubated for 30 mins followed by LPS challenge and measured after 16 hrs by Western blot analysis; assay type: functional, cell-based
[15] = target: T2, Signal transducer and activator of transcription 1 (Mus musculus) (UniProt P42225); experiment: Inhibition of LPS-induced STAT1 phosphorylation at Y701 residue in mouse RAW264.7 cells at 40 uM preincubated for 30 mins followed by LPS-stimulation and measured up to 240 mins by Western blot analysis; assay type: cell-based; method in brief: as §1
T2 sequence (whole entry): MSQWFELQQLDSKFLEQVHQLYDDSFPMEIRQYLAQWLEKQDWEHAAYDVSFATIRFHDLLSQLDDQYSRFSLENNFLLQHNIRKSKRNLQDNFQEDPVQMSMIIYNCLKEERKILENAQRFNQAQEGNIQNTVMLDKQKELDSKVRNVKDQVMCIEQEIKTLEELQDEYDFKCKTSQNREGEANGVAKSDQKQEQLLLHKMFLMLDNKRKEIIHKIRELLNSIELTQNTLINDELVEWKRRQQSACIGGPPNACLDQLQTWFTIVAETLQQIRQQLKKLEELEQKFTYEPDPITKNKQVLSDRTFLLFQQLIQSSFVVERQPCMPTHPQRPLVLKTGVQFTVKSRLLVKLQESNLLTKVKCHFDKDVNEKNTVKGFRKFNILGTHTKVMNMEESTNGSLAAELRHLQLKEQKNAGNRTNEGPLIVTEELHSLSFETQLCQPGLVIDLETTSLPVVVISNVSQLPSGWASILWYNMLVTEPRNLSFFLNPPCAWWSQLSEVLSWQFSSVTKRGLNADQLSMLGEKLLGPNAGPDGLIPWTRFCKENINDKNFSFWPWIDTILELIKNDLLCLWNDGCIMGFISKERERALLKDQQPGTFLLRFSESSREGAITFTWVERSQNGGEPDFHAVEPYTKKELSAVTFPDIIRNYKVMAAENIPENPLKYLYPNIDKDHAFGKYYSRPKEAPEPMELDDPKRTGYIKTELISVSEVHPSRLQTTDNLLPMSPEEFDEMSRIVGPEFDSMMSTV

RAW264.7 [16] = experiment: Effect on total STAT1 expression in LPS-stimulated mouse RAW264.7 cells at 5 uM preincubated for 30 mins followed by LPS-stimulation and measured up to 240 mins by Western blot analysis; assay type: ADME, cell-based; conditions: raw264.7, 4 h; method in brief: as §1
[17] = target: RAC-alpha serine/threonine-protein kinase (Mus musculus) (UniProt P31750); experiment: Inhibition of LPS-induced AKT phosphorylation at S473 residue in mouse RAW264.7 cells at 5 uM preincubated for 30 mins followed by LPS-stimulation and measured up to 240 mins by Western blot analysis; assay type: cell-based; method in brief: as §1
RAW264.7 [18] = experiment: Effect on total AKT expression in LPS-stimulated mouse RAW264.7 cells at 5 uM preincubated for 30 mins followed by LPS-stimulation and measured up to 240 mins by Western blot analysis; assay type: ADME, cell-based; conditions: raw264.7, 4 h; method in brief: as §1
[19] = target: T2, Signal transducer and activator of transcription 1 (Mus musculus); experiment: Inhibition of LPS-induced STAT1 phosphorylation at Y701 residue in mouse RAW264.7 cells at 5 uM preincubated for 30 mins followed by LPS-stimulation and measured up to 240 mins by Western blot analysis; assay type: cell-based; method in brief: as §1
[20] = target: T1, I-kappa-B kinase (Mus musculus); experiment: Effect on IKK-mediated IkappaBalpha degradation in LPS-stimulated mouse RAW264.7 cells at 5 uM preincubated for 30 mins followed by LPS-stimulation and measured after 10 mins by Western blot analysis; assay type: cell-based; method in brief: as §1
[21] = target: T1, I-kappa-B kinase (Mus musculus); experiment: Effect on IKK-mediated IkappaBalpha degradation in LPS-stimulated mouse RAW264.7 cells assessed as IkappaBalpha recovery at 5 uM preincubated for 30 mins followed by LPS-stimulation and measured after 20 to 240 mins by Western blot analysis; assay type: cell-based; method in brief: as §1
[22] = Effect on SAPK/JNK1/2 phosphorylation at T183/Y185 residues in mouse RAW264.7 cells at 5 uM measured after 30 mins by Western blot analysis; assay type: ADME, cell-based; conditions: raw264.7, 0.5 h

SMILES | Activity (RAW264.7 [1]) | inhibition (RAW264.7 [5]) | inhibition (RAW264.7 [7]) | inhibition (RAW264.7 [8]) | inhibition (RAW264.7 [10]) | pIC50 (RAW264.7 [12]) | inhibition (RAW264.7 [13]) | inhibition (RAW264.7 [14]) | other results
CO[C@H]1CC(=O)[C@]2(C)[C@H]3CC[C@]4(C)[C@](O)([C@@](C)(O)[C@H]5CC(C)=C(C)C(=O)O5)CC[C@@]4(O)[C@@H]3C[C@H]3O[C@]32[C@H]1O | 1.1 µM | Dose-dependent effect | Active | Dose-dependent effect | Dose-dependent effect | 4.86 | Active | Dose-dependent effect | Activity (RAW264.7 [2]): Non-Toxic; Activity [3]: Not Active; Activity [4]: inactive; inhibition [6]: Active; Activity (RAW264.7 [9]): Non-Toxic; Activity [11]: inactive; inhibition [15]: Active
CC1=C(C)C(=O)O[C@@H]([C@](C)(O)[C@]2(O)CC[C@@]3(O)[C@@H]4C[C@H]5O[C@]56[C@@H](O)C=CC(=O)[C@]6(C)[C@H]4CC[C@]23C)C1 | 0.9 µM | Dose-dependent effect | Active | Dose-dependent effect | Dose-dependent effect | 5.74 | Active | Dose-dependent effect | Activity (RAW264.7 [16]): Non-Toxic; inhibition [17]: Active; Activity (RAW264.7 [18]): Non-Toxic; inhibition [19]: Active; Activity [20]: inactive; Activity [21]: inactive; Activity [22]: Not Active
